For 15 molecules, Activity, IC50 and EC50 results are on record in ChEMBL document CHEMBL3286354, “9- and 11-Substituted 4-azapaullones are potent and selective inhibitors of African trypanosoma” (Eur J Med Chem, 2014).

Data set [1] is described as follows: Toxicity in mouse macrophages at 54 uM after 24 hrs by xCELLingence assay relative to control. The note with it: macrophage. It is filed as cell-based. A digest of the protocol: (§1)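 Mouse bone marrow-derived macrophages were seeded at 7.5×10^4 per well in DMEM with 2 mM L-glutamine and 10% heat-inactivated FCS for 24 h. They were then exposed for 24 h to each compound at its highest soluble concentration. Impedance (cell index) was read every 30 min. % toxicity = 100 − (cell index compound / cell index medium × 100).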

Data set [2] concerns the target T1, Trypanothione synthetase (Trypanosoma brucei brucei) (UniProt Q86MC2).
T1 sequence (whole entry): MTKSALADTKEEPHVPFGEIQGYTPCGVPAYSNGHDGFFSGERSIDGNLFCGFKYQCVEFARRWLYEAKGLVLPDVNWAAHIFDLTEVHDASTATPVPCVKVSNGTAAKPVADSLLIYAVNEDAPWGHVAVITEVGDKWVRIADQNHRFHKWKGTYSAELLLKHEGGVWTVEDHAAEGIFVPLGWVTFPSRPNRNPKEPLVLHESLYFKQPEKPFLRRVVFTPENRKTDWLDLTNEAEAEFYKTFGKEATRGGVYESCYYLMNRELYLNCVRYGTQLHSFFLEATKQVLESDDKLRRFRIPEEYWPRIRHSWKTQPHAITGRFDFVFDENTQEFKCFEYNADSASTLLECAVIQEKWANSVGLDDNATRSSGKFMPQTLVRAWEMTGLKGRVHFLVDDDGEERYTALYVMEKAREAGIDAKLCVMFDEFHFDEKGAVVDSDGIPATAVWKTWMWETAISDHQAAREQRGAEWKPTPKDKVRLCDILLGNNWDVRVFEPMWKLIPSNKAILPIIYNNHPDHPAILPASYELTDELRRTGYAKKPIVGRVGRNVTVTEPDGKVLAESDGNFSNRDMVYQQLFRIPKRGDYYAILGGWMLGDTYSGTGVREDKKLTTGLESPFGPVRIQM
The data set can be described thus: Inhibition of Trypanosoma brucei brucei trypanothione synthetase assessed as residual activity at 30 uM after 15 mins incubation by Biomol Green phosphate release absorbance assay.

Data set [3] relates to Trypanosoma brucei brucei. The data set can be described thus: Antitrypanosomal activity against Trypanosoma brucei brucei 427 assessed as viability at 30 uM after 24 hrs by Flow cytometry relative to control. Format: functional. A digest of the protocol:
(§2)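 Single-concentration primary screen on infective T. b. brucei 427, seeded at 5×10^5 cells/mL in HMI-9/10% FBS, 37 °C, 5% CO2, for 24 h. Live cells were counted by flow cytometry with propidium iodide gating over a fixed 60 s acquisition. % viability is relative to the DMSO proliferation control. Triplicates; error as 2 SD.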

Data set [4] in a line: Toxicity in mouse macrophages at 48 uM after 24 hrs by xCELLingence assay relative to control. It is filed as cell-based. The note with it: macrophage. In a few lines: as §1
Data set [5] deals with Trypanosoma brucei brucei. Nature of the data set: Antitrypanosomal activity against Trypanosoma brucei brucei 427 assessed as viability at 5 uM after 24 hrs by Flow cytometry relative to control. Format: functional. A digest of the protocol: as §2
(In general: In flow cytometry, cells or beads pass a laser one at a time.)

Data set [6] is described as follows: Toxicity in mouse macrophages at 56 uM after 24 hrs by xCELLingence assay relative to control. It is filed as cell-based. The note with it: macrophage. A digest of the protocol:
as §1

A short description of data set [7]: Toxicity in mouse macrophages at 12 uM after 24 hrs by xCELLingence assay relative to control. The note with it: macrophage. Format: cell-based. In a few lines:
as §1

The nature of data set [8]: Toxicity in mouse macrophages at 59 uM after 24 hrs by xCELLingence assay relative to control. It is filed as cell-based. The conditions noted are these: macrophage. In a few lines: as §1
Data set [9] has as its target Dual specificity tyrosine-phosphorylation-regulated kinase 1A (Homo sapiens, UniProt Q13627). The data set can be described thus: Inhibition of human recombinant DYRK1A. A digest of the protocol: (§3)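 Radiometric kinase assays in buffer A (10 mM MgCl2, 1 mM EGTA, 1 mM DTT, 25 mM Tris-HCl pH 7.5, heparin) or buffer B, with ATP, 30 min at 30 °C. Products were captured on P81 phosphocellulose, washed in 1% phosphoric acid and scintillation counted. Activity is % of the uninhibited control. Substrates: histone H1 for CDK2/CDK5 (BSA added for CDK5), CDK7/9-Tide for CDK9, RS peptide for DYRK1A/CLK1, GS-1 for GSK-3, CKS peptide for CK1.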

Data set [10] deals with Cyclin-dependent kinase 2/cyclin E1 (Homo sapiens, UniProt P24941). The data set can be described thus: Inhibition of human recombinant CDK2/cyclin E. It is filed as protein-complex assay. In a few lines: as §3
Data set [11] deals with CDK9/cyclin T1 (Homo sapiens, UniProt P50750). The data set can be described thus: Inhibition of human recombinant CDK9/cyclin T. Format: protein-complex assay. A digest of the protocol: as §3
Sequence of CDK9/cyclin T1 (O60563 whole entry): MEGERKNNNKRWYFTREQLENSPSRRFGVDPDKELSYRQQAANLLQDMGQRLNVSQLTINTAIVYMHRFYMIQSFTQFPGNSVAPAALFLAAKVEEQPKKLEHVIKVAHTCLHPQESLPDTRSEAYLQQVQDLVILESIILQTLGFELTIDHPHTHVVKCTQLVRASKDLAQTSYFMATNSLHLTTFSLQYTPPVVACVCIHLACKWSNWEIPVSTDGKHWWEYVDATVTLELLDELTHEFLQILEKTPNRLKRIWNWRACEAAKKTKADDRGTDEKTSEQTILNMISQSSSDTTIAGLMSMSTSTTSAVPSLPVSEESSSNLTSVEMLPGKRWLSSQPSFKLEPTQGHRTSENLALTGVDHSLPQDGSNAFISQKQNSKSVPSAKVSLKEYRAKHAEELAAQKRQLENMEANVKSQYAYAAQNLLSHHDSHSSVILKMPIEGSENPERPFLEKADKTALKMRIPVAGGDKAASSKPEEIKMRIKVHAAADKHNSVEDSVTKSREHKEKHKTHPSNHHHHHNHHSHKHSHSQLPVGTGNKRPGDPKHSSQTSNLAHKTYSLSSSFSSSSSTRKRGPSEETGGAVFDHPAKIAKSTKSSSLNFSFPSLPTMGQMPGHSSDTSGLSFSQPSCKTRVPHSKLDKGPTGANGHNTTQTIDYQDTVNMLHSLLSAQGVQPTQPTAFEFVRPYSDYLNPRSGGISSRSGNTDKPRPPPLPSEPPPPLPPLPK
Sequence of CDK9/cyclin T1 (P50750 whole entry): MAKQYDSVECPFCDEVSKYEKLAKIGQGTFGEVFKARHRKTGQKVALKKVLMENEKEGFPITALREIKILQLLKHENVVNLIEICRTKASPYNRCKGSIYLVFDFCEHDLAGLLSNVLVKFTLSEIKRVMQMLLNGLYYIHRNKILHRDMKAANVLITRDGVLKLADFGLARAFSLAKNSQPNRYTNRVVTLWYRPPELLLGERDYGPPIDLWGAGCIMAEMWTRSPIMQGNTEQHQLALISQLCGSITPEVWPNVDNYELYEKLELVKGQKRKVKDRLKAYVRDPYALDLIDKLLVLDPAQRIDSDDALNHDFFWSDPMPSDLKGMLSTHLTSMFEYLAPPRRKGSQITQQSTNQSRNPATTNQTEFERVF
Data set [12] in a line: Inhibition of pig brain CK1 delta/epsilon using CKS peptide substrate. The arrangement: species or system Sus scrofa. In a few lines: as §3
Data set [13] deals with Dual specificity protein kinase CLK1 (Mus musculus, UniProt P22518). The data set can be described thus: Inhibition of mouse recombinant CLK1. A digest of the protocol: as §3
Sequence of Dual specificity protein kinase CLK1 (P22518 whole entry): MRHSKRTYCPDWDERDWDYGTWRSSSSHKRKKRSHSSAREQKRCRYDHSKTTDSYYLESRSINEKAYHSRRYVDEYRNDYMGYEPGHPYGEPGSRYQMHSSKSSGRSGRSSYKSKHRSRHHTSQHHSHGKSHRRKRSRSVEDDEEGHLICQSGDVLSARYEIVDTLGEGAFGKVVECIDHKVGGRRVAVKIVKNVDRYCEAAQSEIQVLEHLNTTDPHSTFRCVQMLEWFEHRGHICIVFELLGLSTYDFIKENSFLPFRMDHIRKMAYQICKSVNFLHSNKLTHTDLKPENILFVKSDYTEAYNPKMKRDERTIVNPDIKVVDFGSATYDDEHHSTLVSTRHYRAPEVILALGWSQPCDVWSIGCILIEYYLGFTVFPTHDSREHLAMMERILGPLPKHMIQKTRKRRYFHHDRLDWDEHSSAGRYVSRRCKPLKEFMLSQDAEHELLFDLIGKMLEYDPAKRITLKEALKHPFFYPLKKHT
Data set [14] relates to Trypanosoma brucei brucei. The data set can be described thus: Antitrypanosomal activity against Trypanosoma brucei brucei 427 assessed as viability after 24 hrs by Flow cytometry. Format: functional, organism-based. The note with it: Trypanosoma brucei, 427, 24 h. In a few lines:
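Infective bloodstream T. b. brucei 427 (cell line 449 carrying a redox biosensor) in HMI-9 with 10% FBS at 37 °C, 5% CO2. Cells were seeded at 5×10^5 cells/mL with two-fold serial dilutions from DMSO stocks and incubated 24 h. Viability was by propidium iodide exclusion flow cytometry. EC50 came from a sigmoidal Boltzmann fit or non-linear extrapolation, with error as 2 SD.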

Data set [15] concerns the target Glycogen synthase kinase-3 (Sus scrofa, UniProt B2LUN4+I6LNT8). The data set can be described thus: Inhibition of pig brain GSK-3alpha/beta using GS-1 peptide substrate. In a few lines: as §3
The nature of data set [16]: Inhibition of starfish CDK1/cyclinB using histone H1 substrate.
Data set [17] can be described thus: Toxicity in mouse macrophages at 26 uM after 24 hrs by xCELLingence assay relative to control. The conditions noted are these: macrophage. Format: cell-based. A digest of the protocol: as §1
For data set [18], the target named is Cyclin-dependent kinase 5/CDK5 activator 1 (Homo sapiens, UniProt Q00535). The data set can be described thus: Inhibition of human recombinant CDK5/p25. Format: protein-complex assay. In a few lines: as §3
Sequence of Cyclin-dependent kinase 5/CDK5 activator 1 (Q00535 whole entry): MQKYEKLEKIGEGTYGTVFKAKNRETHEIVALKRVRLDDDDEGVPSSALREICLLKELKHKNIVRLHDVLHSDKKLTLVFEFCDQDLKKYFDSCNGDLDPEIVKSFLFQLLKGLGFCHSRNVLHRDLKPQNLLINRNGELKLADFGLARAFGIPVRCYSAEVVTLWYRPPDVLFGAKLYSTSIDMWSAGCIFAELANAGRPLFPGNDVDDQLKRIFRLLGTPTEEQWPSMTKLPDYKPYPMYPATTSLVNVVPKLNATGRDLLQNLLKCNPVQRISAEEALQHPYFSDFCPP
Sequence of Cyclin-dependent kinase 5/CDK5 activator 1 (Q15078 whole entry, further chain): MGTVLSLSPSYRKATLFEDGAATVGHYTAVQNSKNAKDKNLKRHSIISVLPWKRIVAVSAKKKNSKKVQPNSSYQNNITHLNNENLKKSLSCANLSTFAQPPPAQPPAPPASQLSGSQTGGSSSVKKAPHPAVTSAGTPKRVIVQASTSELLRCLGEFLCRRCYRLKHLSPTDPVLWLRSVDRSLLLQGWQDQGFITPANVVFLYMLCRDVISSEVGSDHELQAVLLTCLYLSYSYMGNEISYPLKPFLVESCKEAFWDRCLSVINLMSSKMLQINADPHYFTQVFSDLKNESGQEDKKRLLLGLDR
The nature of data set [19]: Toxicity in mouse macrophages at 58 uM after 24 hrs by xCELLingence assay relative to control. Format: cell-based. The note with it: macrophage. In a few lines:
as §1

Data set [20] is described as follows: Toxicity in mouse macrophages at 10 uM after 24 hrs by xCELLingence assay relative to control. Format: cell-based. The conditions noted are these: macrophage. In a few lines: as §1
The nature of data set [21]: Toxicity in mouse macrophages at 29 uM after 24 hrs by xCELLingence assay relative to control. Format: cell-based. The note with it: macrophage. A digest of the protocol: as §1
A short description of data set [22]: Toxicity in mouse macrophages at 60 uM after 24 hrs by xCELLingence assay relative to control. It is filed as cell-based. The conditions noted are these: macrophage. A digest of the protocol:
as §1

A short description of data set [23]: Toxicity in mouse macrophages at 24 uM after 24 hrs by xCELLingence assay relative to control. It is filed as cell-based. The conditions noted are these: macrophage. In a few lines:
as §1

Data set [24] can be described thus: Toxicity in mouse macrophages at 5 uM after 24 hrs by xCELLingence assay relative to control. Format: cell-based. The conditions noted are these: macrophage. A digest of the protocol:
as §1

SMILES strings stand for the structures. pEC50, pIC50: −log10 of the molar value.

As for `O=C1Cc2c([nH]c3ccc(/C=C/C(=O)c4ccco4)cc23)-c2cccnc2N1`, the Activity is 17.6% in data set [1], 90.2% in data set [2] and 21.9% in data set [3].
On to `O=C1Cc2c([nH]c3ccc(/C=C/C(=O)c4ccc(Cl)cc4)cc23)-c2cccnc2N1`, for which the Activity worked out at 79.8% in data set [2], 4.73% in data set [4] and 38.4% in data set [5].
As for `CCN(CC)C(=O)/C=C/c1cccc2c3c([nH]c12)-c1cccnc1NC(=O)C3`, the values for the Activity in [2], in data set [6] and in [3] were 102%, under 0% and 81.6%, respectively.
Turning to `COc1ccc(C(=O)/C=C/c2ccc3[nH]c4c(c3c2)CC(=O)Nc2ncccc2-4)cc1`, the Activity in [2] was 77.6%; in data set [7] it was 20.3%; in data set [5] it was 44.5%.
Take `CCN(CC)C(=O)/C=C/c1ccc2[nH]c3c(c2c1)CC(=O)Nc1ncccc1-3`: the results for the Activity in [2], in data set [8] and in data set [3] were 91.5%, under 0% and 22.1%, respectively.
As for `O=C1Cc2c([nH]c3c(/C=C/C(=O)c4ccccc4)cccc23)-c2cccnc2N1`, the pIC50 in [9], in data set [10], in data set [11], in [12], in data set [13] and in data set [16] was under 5.00 throughout. Besides, the pIC50 in data set [18] was under 5.00. For the same molecule, the Activity in data set [2] is 91.1%; in data set [5], under 10%; in [17] it was 28.3%. The pEC50 in data set [14] is 6.74. Also, the IC50 in data set [15] was over 10 µM.
Take `O=C1Cc2c([nH]c3ccc(/C=C/C(=O)c4ccccc4)cc23)-c2cccnc2N1`: the Activity stood at 61.9% in data set [2], 54% in data set [5] and 7.6% in data set [17].
Consider `O=C(/C=C/c1ccc2[nH]c3c(c2c1)CC(=O)Nc1ncccc1-3)Nc1ccccc1`, for which the figures for the Activity in data set [19], in data set [2] and in data set [5] were under 0%, 68.1% and under 10%, respectively. Besides, the pEC50 in [14] is 5.60.
On to `COc1ccc(C(=O)/C=C/c2cccc3c4c([nH]c23)-c2cccnc2NC(=O)C4)cc1`, for which the results for the Activity in data set [2], in data set [4] and in [3] were 80.4%, 16.5% and 79.9%, respectively.
Regarding `O=C1Cc2c([nH]c3ccc(I)cc23)-c2cccnc2N1`, the Activity in data set [2] was determined as 96.7%; in data set [20] it was 12.3%; in [3], 72.1%.
With `O=C1Cc2c([nH]c3c(/C=C/C(=O)c4ccc(Cl)cc4)cccc23)-c2cccnc2N1`, the values for the Activity in data set [2], in data set [7] and in [5] were 73.2%, 9.2% and 74.6%, respectively.
Regarding `O=C(/C=C/c1ccc2[nH]c3c(c2c1)CC(=O)Nc1ncccc1-3)NCc1ccccc1`, the results for the Activity in data set [21], in data set [2] and in [5] were under 0%, 67.5% and 12.1%, respectively.
As for `O=C(/C=C/c1cccc2c3c([nH]c12)-c1cccnc1NC(=O)C3)Nc1ccccc1`, the pIC50 in [9] was under 5.00; in data set [10], under 5.00; in data set [11], under 5.00; in [12], 6.31; in data set [13], under 5.00; in data set [16], under 5.00. Further, the pIC50 in data set [18] was under 5.00. Further, the Activity in [22] is 74.7%; in [2] it was 94.6%; in data set [5] it was under 10%. Also, the pEC50 in data set [14] is 6.92. The IC50 in [15] is over 10 µM.
On to `O=C(/C=C/c1cccc2c3c([nH]c12)-c1cccnc1NC(=O)C3)NCc1ccccc1`, for which the Activity is 4.16% in data set [23], 81.8% in data set [2] and under 10% in [5]. Further, the pEC50 in data set [14] was 6.35.
In the case of `O=C1Cc2c([nH]c3c(I)cccc23)-c2cccnc2N1`, the Activity stood at 4.4% in [24], 112% in data set [2] and 61.3% in [3].

For orientation: pIC50 means the negative decadic logarithm of the IC50, by convention in mol/L. One may read the pEC50 as −log10 of the EC50, conventionally taken in molar units. One may read the IC50 as the concentration that gives 50% inhibition. A higher IC50 goes with weaker potency.
